Legend:
HeLa [1] = assay: Cytotoxicity against human HeLa cells at exponential phase of growth after 48 hrs by MTT assay; assay type: functional, cell-based
Summary of the method: (§1)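 Monolayers grown in DMEM with 5% fetal calf serum and penicillin-streptomycin at 37 °C, 5% CO2. 2×10^4 cells/well in lag or log phase were exposed for 48 h to a concentration series of compounds predissolved in DMSO. MTT formazan was dissolved in DMSO and read at 550 nm. IC50 taken from the curve; three independent experiments.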

HEp-2 [2] = assay: Cytotoxicity against human Hep2 cells at lag phase of growth after 48 hrs by MTT assay; assay type: functional, cell-based; summary of the method: as §1
HeLa [3] = assay: Cytotoxicity against human HeLa cells at lag phase of growth after 48 hrs by MTT assay; assay type: functional, cell-based; summary of the method: as §1
Vero [4] = assay: Cytotoxicity against african green monkey Vero cells at lag phase of growth after 48 hrs by MTT assay; assay type: cell-based, Chlorocebus sabaeus; summary of the method: as §1
Vero [5] = assay: Cytotoxicity against african green monkey Vero cells at exponential phase of growth after 48 hrs by MTT assay; assay type: cell-based, Chlorocebus sabaeus; summary of the method: as §1
HEp-2 [6] = assay: Cytotoxicity against human Hep2 cells at exponential phase of growth after 48 hrs by MTT assay; assay type: functional, cell-based; summary of the method: as §1
Staphylococcus aureus = assay: Antibacterial activity against Staphylococcus aureus ATCC 6538 after 24 hrs by broth dilution assay; assay type: functional
[7] = system: Mycolicibacterium smegmatis; assay: Antibacterial activity against Mycobacterium smegmatis ATCC 19420 after 48 hrs by broth dilution assay; assay type: functional; conditions: ATCC 19420, 48 h
Summary of the method: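 Brain heart infusion broth with 0.06% Tween 80, 37 °C on a rotary shaker, inoculum about (1-5) × 10^5 cfu/mL, DMSO ≤1% v/v with matched controls, in triplicate. OD550 monitored.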

[8] = system: Staphylococcus epidermidis; assay: Antibacterial activity against Staphylococcus epidermidis ATCC 14990 after 24 hrs by broth dilution assay; assay type: functional
Summary of the method: (§2)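 Microdilution in nutrient broth at 37 °C, about (1-5) × 10^5 cfu/mL inoculum, compounds in DMSO (≤1% v/v, matched DMSO controls), in triplicate. Growth followed by OD550. Wells without visible growth after 24 h on a rotary shaker were subcultured in duplicate onto nutrient agar and colonies counted after overnight incubation. MIC is the lowest concentration inhibiting growth at 24 h.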

Enterococcus faecalis = assay: Antibacterial activity against Enterococcus faecalis ATCC 29212 after 24 hrs by broth dilution assay; assay type: functional; conditions: ATCC 29212, 24 h
Summary of the method: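 Microdilution in brain heart infusion broth, shaken at 37 °C, about (1-5) × 10^5 cfu/mL start, DMSO ≤1% v/v with matched controls, in triplicate. OD550 read. Clear wells at 24 h were subcultured in duplicate onto brain heart infusion agar and counted after overnight incubation. MIC is the lowest concentration giving growth inhibition.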

Bacillus subtilis = assay: Antibacterial activity against Bacillus subtilis ATCC 6051 after 24 hrs by broth dilution assay; assay type: functional
Salmonella = assay: Antibacterial activity against Salmonella CECT 4569 after 24 hrs by broth dilution assay; assay type: functional; conditions: CECT 4569, 24 h; summary of the method: as §2
Pseudomonas aeruginosa = assay: Antibacterial activity against Pseudomonas aeruginosa AK958 after 24 hrs by broth dilution assay; assay type: functional; conditions: AK958, 24 h; summary of the method: as §2
Proteus mirabilis = assay: Antibacterial activity against Proteus mirabilis CECT 170 after 24 hrs by broth dilution assay; assay type: functional; conditions: CECT 170, 24 h; summary of the method: as §2
Bacillus cereus = assay: Antibacterial activity against Bacillus cereus ATCC 21772 after 24 hrs by broth dilution assay; assay type: functional
Escherichia coli = assay: Antibacterial activity against Escherichia coli ATCC 9637 after 24 hrs by broth dilution assay; assay type: functional; conditions: ATCC 9637, 24 h; summary of the method: as §2
Candida albicans = assay: Antibacterial activity against Candida albicans CECT 1039 after 24 hrs by broth dilution assay
MCF7 [9] = assay: Cytotoxicity against human MCF7 cells at lag phase of growth after 48 hrs by MTT assay; assay type: functional, cell-based; summary of the method: as §1
MCF7 [10] = assay: Cytotoxicity against human […] cells at exponential phase of growth after 48 hrs by MTT assay; assay type: functional, cell-based; summary of the method: as §1
A549 [11] = assay: Cytotoxicity against human A549 cells at lag phase of growth after 48 hrs by MTT assay; assay type: functional, cell-based; summary of the method: as §1
A549 [12] = assay: Cytotoxicity against human A549 cells at exponential phase of growth after 48 hrs by MTT assay; assay type: functional, cell-based; summary of the method: as §1
[13] = Homo sapiens, HeLa, 48 h, read-out: IC50
[14] = Homo sapiens, HEp-2, 48 h, read-out: IC50
[15] = Chlorocebus sabaeus, Vero, 48 h, read-out: IC50
[16] = Homo sapiens, MCF7, 48 h, read-out: IC50
[17] = Homo sapiens, A549, 48 h, read-out: IC50

Compound	MIC (Staphylococcus aureus) [µg/mL]	MIC [7] [µg/mL]	MIC [8] [µg/mL]	MIC (Enterococcus faecalis) [µg/mL]	MIC (Bacillus subtilis) [µg/mL]	MIC (Salmonella) [µg/mL]	MIC (Pseudomonas aeruginosa) [µg/mL]	MIC (Proteus mirabilis) [µg/mL]	MIC (Escherichia coli) [µg/mL]	MIC (Candida albicans) [µg/mL]	IC50 (HeLa [1]; [13]) [µM]	IC50 (HEp-2 [2]; [14]) [µM]	IC50 (HeLa [3]; [13]) [µM]	IC50 (Vero [4]; [15]) [µM]	IC50 (Vero [5]; [15]) [µM]	IC50 (HEp-2 [6]; [14]) [µM]	MI50 (Bacillus cereus) [µg/mL]	IC50 (MCF7 [9]; [16]) [µM]	IC50 (MCF7 [10]; [16]) [µM]	further results
CC(C)c1cc2c(c(O)c1O)[C@@]1(C(=O)O)CCCC(C)(C)[C@@H]1C[C@H]2Sc1ccccc1	–	–	–	–	–	–	–	–	–	–	11.1	15.2	4.8	6.1	21.1	18.9	–	–	–	–
COc1c(C(C)C)cc2c(c1OC)[C@@]13CCCC(C)(C)[C@@H]1[C@H](OC3=O)[C@@H]2OCc1ccccc1	>40	> 40	>40	> 40	>40	> 40	> 40	> 40	> 40	>40	–	–	–	–	–	–	>40	–	–	IC50 (HeLa [1]; hela): Not Active; IC50 (MCF7 [9]; mcf7): Not Active; IC50 (HEp-2 [2]; hep-2): Not Active; IC50 (HeLa [3]; hela): Not Active; IC50 (MCF7 [10]; mcf7): Not Active; IC50 (A549 [11]; a549): Not Active; IC50 (Vero [4]; vero): Not Active; IC50 (Vero [5]; vero): Not Active; IC50 (A549 [12]; a549): Not Active; IC50 (HEp-2 [6]; hep-2): Not Active
CC(=O)OC[C@H](C)C1=C(OC(C)=O)C(O)C2=C(C1=O)[C@@H]1C[C@H]3C(C)(C)CCC[C@]23C(=O)O1 (some centres not stated)	>40	> 40	>40	> 40	>40	> 40	> 40	> 40	> 40	>40	40.5	> 45	33.8	> 45	> 45	> 45	>40	> 45	> 45	–
CC(C)C1=CC2=C(C(=O)C1=O)[C@@]13CCCC(C)(C)[C@@H]1[C@@H](O)[C@@H]2OC3=O [ISOROSMAQUINONE]	–	–	–	–	–	–	–	–	–	–	30.8	39.5	25	> 60	> 60	39.2	–	–	–	–

Now from value to compound, other results behind:

MIC (Staphylococcus aureus) [µg/mL]	MIC [7] [µg/mL]	MIC [8] [µg/mL]	MIC (Enterococcus faecalis) [µg/mL]	MIC (Bacillus subtilis) [µg/mL]	MIC (Salmonella) [µg/mL]	MIC (Pseudomonas aeruginosa) [µg/mL]	MIC (Proteus mirabilis) [µg/mL]	MIC (Escherichia coli) [µg/mL]	MIC (Candida albicans) [µg/mL]	Compound	IC50 (HeLa [1]; [13]) [µM]	IC50 (HEp-2 [2]; [14]) [µM]	IC50 (HeLa [3]; [13]) [µM]	IC50 (Vero [4]; [15]) [µM]	IC50 (Vero [5]; [15]) [µM]	IC50 (HEp-2 [6]; [14]) [µM]	MI50 (Bacillus cereus) [µg/mL]	IC50 (MCF7 [9]; [16]) [µM]	IC50 (MCF7 [10]; [16]) [µM]	further results
>40	> 40	>40	> 40	>40	> 40	> 40	> 40	> 40	>40	CC(C)C1=CC2=C(C(=O)C1=O)[C@@]13CCCC(C)(C)[C@@H]1C[C@@H]2OC3=O	40.2	> 60	> 60	–	–	> 60	>40	–	–	–
>40	> 40	>40	> 40	>40	> 40	> 40	> 40	> 40	>40	C[C@H]1COc2c1cc1c(c2O)[C@@]23CCCC(C)(C)[C@@H]2C[C@@H]1OC3=O	37.8	> 60	56.1	> 60	> 60	> 60	>40	> 60	> 60	IC50 (A549 [11]; [17]): > 60 µM; IC50 (A549 [12]; [17]): 51.5 µM
>40	> 40	>40	> 40	>40	> 40	> 40	> 40	> 40	>40	Cc1coc2c1C(=O)C1=C(C2=O)[C@@]23CCCC(C)(C)[C@@H]2C[C@@H]1OC3=O	> 58.8	–	> 58.8	> 58.8	> 58.8	–	>40	> 58.8	> 58.8	IC50 (A549 [11]; [17]): 48.8 µM; IC50 (A549 [12]; [17]): > 58.8 µM

Reference: ChEMBL document CHEMBL1154249, “Semisynthesis and biological evaluation of abietane-type diterpenes. Revision of the structure of rosmaquinone” (J Nat Prod, 2009)
